# This is a sample that favours compounds with a hit; in the whole collection about 3.2% have one here.
# mABHD4 FP – ABHD4 inhibitors, primary screen, biochemical, fluorescence polarization, mouse; actives 0.54% (n = 370,000); AID 720543, 2013; inhibition, % at 8.92 µM; purified mABHD4, FP-Rh probe fluorescence polarization; (Lyso)-N-acylphosphatidylethanolamine lipase (Mus musculus), Q8VD66;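 active means inhibition exceeding the mean over every tested compound plus 3 SD, cut at about 30% in these data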;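 further: 0% = plate median of compound wells and 100% = S159A mutant with DMSO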
#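 Assay system: wild-type mouse ABHD4 protein; compound: single nominal dose of 8.92 µM, 0.89% DMSO final; schedule: 45 min + 60 min at 25 °C; measured by: FP readout, ex 525 nm / em 598 nm; evaluation: % inhibition of FP-Rh probe binding versus controls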
# DAGLB inh – DAGLB lipase inhibitors, primary screen, biochemical, fluorescence, HTS. Diacylglycerol lipase-beta (Homo sapiens), Q8NCG7. HEK293T DAGLB membrane lysate, EnzChek fluorogenic substrate. inhibition, % at 5.17 µM. actives 0.059% (n = 340,000). AID 504411, 2011; in the data active means inhibition above about 34%;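 further: 0% = enzyme with vehicle and 100% = wells lacking enzyme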
# Target sequence (Q8NCG7 whole entry, looked up): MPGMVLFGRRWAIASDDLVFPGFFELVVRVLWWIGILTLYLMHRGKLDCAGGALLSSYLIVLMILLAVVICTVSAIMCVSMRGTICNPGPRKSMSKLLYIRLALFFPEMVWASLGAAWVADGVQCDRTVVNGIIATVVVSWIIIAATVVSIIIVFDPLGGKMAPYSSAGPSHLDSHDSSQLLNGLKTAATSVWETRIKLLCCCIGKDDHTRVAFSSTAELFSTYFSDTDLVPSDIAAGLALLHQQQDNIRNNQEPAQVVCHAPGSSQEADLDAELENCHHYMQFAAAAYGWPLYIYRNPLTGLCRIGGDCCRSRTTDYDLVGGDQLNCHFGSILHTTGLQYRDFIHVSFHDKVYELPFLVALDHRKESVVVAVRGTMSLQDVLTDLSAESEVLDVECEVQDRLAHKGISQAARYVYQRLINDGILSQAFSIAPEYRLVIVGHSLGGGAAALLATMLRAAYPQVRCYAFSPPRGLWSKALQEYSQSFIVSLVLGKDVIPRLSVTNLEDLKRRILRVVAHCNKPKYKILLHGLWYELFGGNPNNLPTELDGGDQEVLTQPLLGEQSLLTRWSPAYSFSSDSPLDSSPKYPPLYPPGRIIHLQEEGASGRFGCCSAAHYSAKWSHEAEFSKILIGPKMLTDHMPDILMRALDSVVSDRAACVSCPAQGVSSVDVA
# HTRA1 inh – HTRA1 serine protease inhibitors, primary screen, biochemical, fluorescence polarization, HTS; Q92743; recombinant HTRA1, FP-rhodamine activity-based probe; actives 0.5% (n = 340,000); inhibition, % at 5.96 µM; in the data active means inhibition above about 36%;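 further: 0% = enzyme with DMSO and 100% = wells lacking enzyme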
# rCAG RNA binder – binders of r(CAG) RNA repeats, primary screen, biochemical, fluorescence; inhibition, % at 3 µM; actives 1.3% (n = 370,000); r(CAG) RNA repeat, TO-PRO-1 dye displacement fluorescence;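 active means inhibition above the plate cutoff, the mean of all test compounds on that plate plus 3 SD, cut at about 35% in these data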;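 further: 0% = DMSO alone and 100% = 100 µM mitoxantrone as full dye displacement; higher means more dye released from RNA so lower well fluorescence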
# LEDGF integ inh – blockers of LEDGF/p75-dependent integrase strand transfer – biochemical, TR-FRET, high throughput, primary screen; TR-FRET IN-LEDGF/p75 DNA integration, Eu/Cy5; inhibition, % at 3.7 µM; actives 0.64% (n = 370,000);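 active means inhibition above the screen-wide mean plus 3 SD, cut at about 13% in these data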;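 further: signal is the Cy5 over europium emission ratio at 671 and 618 nm; 0% = plate median of compound wells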
# PRMT1 FP inh – PRMT1 methyltransferase inhibitors, primary screen, biochemical, fluorescence polarization. inhibition, % at 2.79 µM. recombinant PRMT1, activity-based probe fluorescence polarization. actives 1.3% (n = 370,000);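 active means inhibition above about 21% made by adding two undisclosed values, limit read from the data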
# HTRA1 inh conf – HTRA1 protease inhibitors, retest, confirmation, biochemical, fluorescence polarization. shares compounds with HTRA1 inh. recombinant HTRA1, FP-rhodamine activity-based probe. inhibition, % at 5.96 µM. actives 66% (n = 1,600). AID 540248, 2011;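 active means mean inhibition over three repeats above a set limit taken from the earlier primary screen, cut at about 37% in these data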;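 further: 0% = HTRA1 with DMSO and 100% = wells lacking HTRA1; inhibitors block probe binding so polarization drops and inhibition rises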
# Starred values were filed as active, the others as inactive; nt = no result shown; + = active, no number.
SMILES,mABHD4 FP,DAGLB inh,HTRA1 inh,rCAG RNA binder,LEDGF integ inh,PRMT1 FP inh,HTRA1 inh conf
CS(=O)(=O)N1CCCC(C(=O)Nc2cccc(F)c2)C1 (stereo unspecified),1.4,-1.9,-5.7,-1.2,1.0,-0.6,nt
Cc1ccc(Cl)cc1NS(=O)(=O)c1ccccc1,-3.3,-0.3,-5.5,4.2,-2.9,-2.7,nt
Cc1ccc(OCC(=O)NC2CCS(=O)(=O)C2)c(C)c1 (stereo unspecified),7.7,-2.3,5.5,-2.0,0.4,3.4,nt
CC(=O)c1ccc(NC(=O)CC2Nc3cccc4cccc(c34)NC2=O)cc1 (stereo unspecified),21.9,8.2,56.6*,18.5,0.4,5.4,10.0
O=C(O)CCN1C(=O)/C(=C\c2cccc(OCc3ccccc3)c2)SC1=S,5.1,-2.1,-1.3,6.7,1.9,1.9,nt
Oc1ccc(-c2csc(-c3cccnc3)n2)cc1O,11.1,0.1,36.8*,3.8,4.2,6.6,46.6*
CCCCC1=CC2=CC(=O)C(C)(OC(=O)C3CCCC3)C(=O)C2=CO1 (stereo unspecified),23.9,8.3,39.4*,29.6,2.2,12.3,43.8*
Nc1ccc2c(c1)C(=O)C(=O)c1ccccc1-2,25.0,-21.8,42.0*,4.7,-18.9,6.8,33.6
Cc1cccc[n+]1C1C(c2ccccc2)C(C#N)=C(C(=C=[N-])C#N)NC1(O)C1CC1 (stereo unspecified),nt,13.0,67.4*,nt,nt,nt,48.9*
CCOc1cc(/C=C2\C(=O)N(c3nc(-c4ccc(Br)cc4)cs3)N=C2c2ccccc2)ccc1O,nt,33.2,39.8*,nt,nt,nt,46.9*
O=C(O)c1ccccc1NC(c1ccccc1)c1ccc2cccnc2c1O (stereo unspecified),19.8,11.1,49.0*,12.3,-4.8,13.2,67.5*
O=C(N/N=C/c1ccc(O)c2ncccc12)c1cccc(Br)c1,8.8,8.8,67.1*,15.4,5.2,-3.5,59.1*
COc1cccc(/C=C/C(=O)OCC(=O)NCCNC(=O)COC(=O)/C=C/c2cccc(OC)c2)c1,5.2,0.1,2.9,4.3,-6.5,1.7,nt
COc1ccc2nc(NN=C(C)c3ccccn3)cc(C)c2c1,-13.3,2.1,55.4*,0.4,3.1,-2.5,66.7*
O=C(N/N=C/C1CC=CCC1)c1cc2ccccc2cc1O (stereo unspecified),18.6,-7.4,39.9*,32.0,-0.9,0.2,28.3
COc1cccc2c1C(=O)c1c(O)c3c(c(O)c1C2=O)CC(O)(C(C)=O)CC3OC1CC(O)C(O)C(C)O1 (stereo unspecified),78.8*,-19.8,73.0*,-15.9,-2.9,+,73.6*
N#CC1=C(N)Oc2c(ccc3cccnc23)C1c1ccccc1 (stereo unspecified),14.5,6.0,41.2*,2.4,-8.0,0.8,1.8
Nc1ccccc1N=Nc1ccccc1N,9.3,27.5,41.9*,-6.8,5.4,4.2,38.6*
O=C(Nc1ccc(Oc2cccc(C(F)(F)F)c2)nc1)c1ccco1,-3.0,-2.1,-10.4,-4.1,0.1,-1.0,nt
COc1ccc(CC(=O)Nc2ccc(C(=O)NC(C)(C)C)cc2)cc1OC,-2.3,-4.1,1.7,-3.5,2.6,0.5,nt
CCC(=O)NC(c1ccc(C)cc1)c1ccc2cccnc2c1O (stereo unspecified),16.4,10.2,64.4*,0.0,-0.6,0.8,75.7*
CCc1nnc(NC(=O)CN2CCN(Cc3cccc(Cl)c3)CC2)s1,-5.0,-0.7,6.4,-5.2,4.8,-1.8,nt
CCn1c(C)nc2cc(C(=O)N/N=C(\C)c3ccc(OC)cc3O)ccc21,8.8,4.3,40.0*,1.8,-0.4,7.8,34.1
CC(C)c1ccc2c(c1)C1(NN=C(c3ccccc3)S1)C(=O)N2 (stereo unspecified),5.3,21.0,45.8*,23.4,0.8,4.8,65.7*
COc1ccc(CCN=C(NS(=O)(=O)c2ccc(Cl)cc2)c2ccccc2)cc1,-6.4,nt,nt,-5.9,3.5,0.1,nt
SMILES,mABHD4 FP,DAGLB inh,HTRA1 inh,rCAG RNA binder,LEDGF integ inh,PRMT1 FP inh,HTRA1 inh conf
COc1cccc(/C=N/NC(=O)C(=O)N2CCCCCC2)c1OC,-0.2,0.3,1.9,-7.1,0.2,-1.4,nt
Cc1nn(-c2ccccc2)c2c1C(c1ccc(O)c(O)c1)N1C(=N2)C(Nc2ccccc2)=Nc2ccccc21 (stereo unspecified),4.0,3.4,50.5*,18.2,-1.4,-5.9,53.2*
Cc1ccc(S(=O)(=O)N2CCOCC2)cc1C(=O)Nc1ccc(C(N)=O)cc1,-0.5,0.3,-4.6,1.9,1.2,-0.2,nt
Cc1cccc(OCC(=O)N/N=C2/SCC(=O)N2Cc2ccco2)c1,2.4,1.6,-0.9,-5.4,3.3,-0.6,nt
Cc1nnc(-c2ccccc2)c(=O)n1/N=C/c1c(O)ccc2ccccc12,9.5,-10.3,37.2*,16.0,-6.4,-4.8,34.6
Clc1ccc(-c2nc3ccc(Cl)cn3c2Cc2ccccc2)cc1,-11.7,-9.0,-68.9,9.5,-3.2,4.0,nt
CCn1c(CSc2n[nH]c(N)n2)nc2cc(C(=O)O)ccc21,19.1,-1.0,42.6*,1.1,-1.0,1.6,66.7*
O=S(=O)(Nc1nc2ccccc2nc1NCCO)c1cccc(Cl)c1,2.1,6.3,7.2,28.9,-2.6,1.4,nt
Nc1ccc(-n2nc(C(F)(F)F)cc2C(F)(F)F)cc1,-1.3,-1.9,7.0,-2.6,-0.9,4.8,nt
c1ccc(CN2CCC(=NNc3nc4ccccc4[nH]3)CC2)cc1,26.0,2.2,36.6*,1.2,2.2,2.2,15.4
CCCC(=O)NC(c1ccc(C(C)C)cc1)c1ccc2cccnc2c1O (stereo unspecified),12.0,16.4,52.0*,-1.7,6.3,1.7,54.3*
CC1(C)N=C(SCC(=O)Nc2ccc(Cl)cc2)C(c2ccccc2)=N1,-10.3,-8.8,-16.4,-6.4,1.3,7.5,nt
COc1ccc(/C=C2\SC(=O)N(CCC(=O)N(C)C3CCS(=O)(=O)C3)C2=O)cc1 (stereo unspecified),-1.2,4.5,0.9,6.8,4.5,0.4,nt
O=C1CCCC2=C1C(c1ccc(Cl)cc1)C1C(=O)c3ccccc3C1=N2 (stereo unspecified),29.2,25.6,38.5*,10.2,7.5,10.7,30.8
CC(C)C(=O)NC(c1ccc(Cl)cc1Cl)c1ccc2cccnc2c1O (stereo unspecified),8.7,-7.5,48.7*,4.8,1.1,0.5,46.8*
O=C(/C=C/c1ccccc1)NC(NC(=S)Nc1cccc(O)c1)C(Cl)(Cl)Cl (stereo unspecified),-47.5,-3.7,-63.4,23.8,-1.3,6.4,nt

# Bioassay records: PubChem, The Scripps Research Institute Molecular Screening Center
